Assay outcomes (PubChem BioAssay)
UCH37 DUB inh: blocks the human deubiquitinase UCH37; Q9Y5K5; purified proteasome/UCH37, Ub-AMC cleavage fluorescence; inhibition, % (concentration not given with the values); 0.33% of 330,000 active; AID 588478;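 active means mean inhibition over replicate wells above about 20%, limit read from the data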;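 further: 0% = compound-free wells with enzyme and 100% = wells lacking proteasome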
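Signal – fluorescence, ex 355 nm, em 460 nm · System – Proteasome-bound UCH37 · Input – 0.15 nM proteasome as dispensed · Timing – 30 min preincubation with enzyme, 25 min cleavage at room temperature · Read-out basis – percent inhibition of cleavage signal versus uninhibited and no-proteasome wells · Medium – Tris-HCl pH 7.4 with ATP-MgCl2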
Rin1 Abl inh: blocks binding of human Rin1 to Abl; inhibition, % at 7.35 µM; TR-FRET Rin1/Abl binding, biochemical; 0.4% of 360,000 active; AID 588664; P00519+Q13671; in the data active means inhibition above about 5%, passing the limit was not always enough
ATG4B inhibitor: inhibitors of human ATG4B cysteine protease. Q9Y4P1. ATG4B cleavage of LC3-PLA2, NBD-HPC fluorescence, 1 h. inhibition, % at 8.33 µM. 0.51% of 340,000 active; in the data active means inhibition above about 40%
Target sequence (Q9Y4P1 whole entry, looked up): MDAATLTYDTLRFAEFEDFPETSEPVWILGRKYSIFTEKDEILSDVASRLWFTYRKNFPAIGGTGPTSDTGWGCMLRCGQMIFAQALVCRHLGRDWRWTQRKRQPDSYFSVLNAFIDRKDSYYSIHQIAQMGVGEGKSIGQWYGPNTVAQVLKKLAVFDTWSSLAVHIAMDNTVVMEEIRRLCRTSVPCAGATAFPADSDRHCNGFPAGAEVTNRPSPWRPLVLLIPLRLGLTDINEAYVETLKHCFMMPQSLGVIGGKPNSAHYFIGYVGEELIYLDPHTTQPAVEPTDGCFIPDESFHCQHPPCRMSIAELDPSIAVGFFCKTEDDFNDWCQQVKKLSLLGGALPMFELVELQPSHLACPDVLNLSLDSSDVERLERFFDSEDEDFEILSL
Tb MetRS inh: blocks T. brucei methionyl-tRNA synthetase activity; AID 624268; 0.4% of 360,000 active; inhibition, % at 11.9 µM; purified T. brucei MetRS, ATP depletion, Kinase-Glo luminescence;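 active means inhibition above a per-plate cutoff of the control wells' mean inhibition plus 3 SD, cut at about 5.5% in these data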;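 further: 0% = DMSO wells median and 100% = median of wells with control inhibitor compound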
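System: purified T. brucei MetRS enzyme / Detection: Kinase-Glo luciferase luminescence reporting remaining unconsumed ATP / Medium: HEPES buffer with MgCl2, KCl, DTT, spermine, BSA, pyrophosphatase / Replication: singlicate, one well per compound / Evaluation: percent inhibition relative to median high and low control wells / Schedule: 2 h aminoacylation at 25 °C after 15 min preincubation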
UCH37 confirm: confirmation of human UCH37 deubiquitinating enzyme inhibitors; shares compounds with UCH37 DUB inh; Proteasome-bound UCH37, Ub-AMC cleavage fluorescence; inhibition, % at 20 µM; 27% of 480 active; AID 624100;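 active means average inhibition over replicates above about 50%, so the earlier screening hit is confirmed, limit read from the data; inactive means the rest, counted as false positives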;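 further: based on cleavage rate fitted by regression over a 30 min kinetic read; 0% = proteasome plus Ub-AMC and 100% = Ub-AMC without proteasome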
* hit, by the source's call; nt = not tested or not shown. In the library only some 1.4% were active in any assay of this set; here they are far more common.

SMILES	UCH37 DUB inh	Rin1 Abl inh	ATG4B inhibitor	Tb MetRS inh	UCH37 confirm
Cc1cc(N2CC(C(=O)NCc3cccnc3)CC2=O)ccc1C(C)C (stereo not given)	2	-2	-1	0	nt
COCCNC(=O)Nc1ccc2nc(-c3cccs3)c(-c3cccs3)nc2c1	-30	1	18	-1	nt
Cc1ccc(/C=C/c2ccc(N(C)C)cc2)[n+](C)c1	27*	-27	6	0	30
O=c1c2ccccc2nc(/C=C/c2ccccc2)n1CCc1ccccc1	6	1	4	0	nt
Cc1cc(NC(=O)c2cccc(Cl)c2)n[nH]1	35*	0	-13	0	11
COc1ccc(NC(=O)c2cncc(Br)c2)c(S(=O)(=O)N2CCOCC2)c1	35*	3	-11	1	6
Cc1ccc(CNC(=O)CSc2nc(=O)n3cccc(C)c3n2)cc1	1	-1	6	0	nt
Clc1nnc2ccc(-c3ccccc3)nn12	-25	-1	-2	-1	nt
CCC(CNc1cc(OC)cc2cccnc12)NC1CCCCC1 (stereo not given)	37*	2	2	3	54*
Cc1ccc(Cc2cnc(N3C(=N)SC(C)C3=O)s2)cc1 (stereo not given)	0	3	2	0	nt
Cc1noc(C)c1COc1ccccc1C(=O)N(C)Cc1ccc(F)cc1	2	-2	3	0	nt
COc1ccc(CNC(=O)COC(=O)c2ccc(OCc3c(C)noc3C)cc2)cc1OC	0	6	-5	-1	nt
O=C(O)CC/C(=C\c1ccc(N2CCOCC2)c([N+](=O)[O-])c1)c1nc2ccccc2s1	26*	-3	-1	0	20
COc1cccc(CNC(=O)Cc2ccc(NC3=NC4CS(=O)(=O)CC4S3)cc2)c1 (stereo not given)	2	1	-11	1	nt
CCOc1ccc(NS(=O)(=O)c2ccc(C(=O)NCC(c3ccc(OC)cc3)N3CCCC3)cc2)cc1 (stereo not given)	-3	1	-17	0	nt
CN(C)/C=N/NC(=O)c1ccccc1	nt	-1	-10	0	nt
Cc1ccc(NC2=C(NCCO)C(=O)c3ccccc3C2=O)cc1	26*	-2	4	0	2
Cc1ccc(S(=O)(=O)/N=C2\C=C(Nc3ccc(O)cc3)C(=O)c3ccccc32)cc1	48*	-2	17	0	5
Oc1ccc2ccccc2c1C=Nc1nc2c(s1)CCCC2	42*	nt	nt	nt	25
O=C(Cc1cccc(NC(=O)C2CCN(C(=O)C3CC3)CC2)c1)Nc1cccc(C(=O)N2CCOCC2)c1	3	2	6	1	nt
C=CCOc1ccc(C2/C(=C(/O)c3ccc(OC)cc3)C(=O)C(=O)N2CCN2CCNCC2)cc1 (stereo not given)	55*	4	0	-1	7
Cc1onc(-c2ccccc2)c1C(=O)Nc1ccc2c(c1)OCCO2	0	-3	0	0	nt
O=C(NC1=C(Nc2ccc(Cl)cc2)C(=O)c2ccccc2C1=O)c1ccccc1	9	-10	3	0	nt
O=C(O)CSc1cc(NS(=O)(=O)c2cccc([N+](=O)[O-])c2)c2ccccc2c1O	30*	1	-13	1	83*
Cc1cc(C(=O)C[N+]2(C)CCOCC2)c(C)n1-c1ccc(Br)cc1	45*	0	-2	0	-1
SMILES	UCH37 DUB inh	Rin1 Abl inh	ATG4B inhibitor	Tb MetRS inh	UCH37 confirm
NS(=O)(=O)c1ccc(Nc2ccc([N+](=O)[O-])c3nonc23)cc1	26*	-20	1	3	5
COCCn1c(COc2ccc(C)cc2)nc2ccccc21	36*	2	-12	0	3
Cc1cccc(NC2=C(NC(=O)c3ccccc3)C(=O)c3ccccc3C2=O)c1	52*	-8	-1	-1	42
O=C(c1ccccc1)c1coc2c1C(=O)c1ccccc1C2=O	15	-2	6	1	nt
O=C(COC(=O)CCc1nc2ccccc2n1-c1ccccc1)Nc1cccc(Cl)c1	2	0	25	0	nt
CC(=O)N(N=C1Sc2ccccc2C1=O)c1cccc(C)c1	81*	nt	nt	nt	72*
CC(C)=CCC1=C(OCC(=O)O)C(=O)c2ccccc2C1=O	81*	-1	24	1	39
CC1=NN(C(=O)CSCc2ccccc2)C(O)(c2ccccc2)C1 (stereo not given)	32*	0	-2	-1	16
O=C(CCS(=O)(=O)c1ccc(Br)cc1)N1CCN(c2ccccc2F)CC1	1	1	3	0	nt
CCC(=O)NN=Cc1ccc(OS(=O)(=O)c2ccccc2)cc1	1	nt	nt	nt	nt
Nc1cc(-c2cccc([N+](=O)[O-])c2)[nH]n1	39*	-3	-13	1	6
CC(CC(=O)Nc1cccc(C(F)(F)F)c1)=NNC(=O)c1cnccn1	1	nt	nt	nt	nt
CN(C)CCCN(C(=O)c1ccc([N+](=O)[O-])s1)c1nc2cc3c(cc2s1)OCCO3	56*	-1	-17	-1	4
Cc1c(NC(=O)C(C)OC(=O)c2ccc([N+](=O)[O-])s2)c(=O)n(-c2ccccc2)n1C (stereo not given)	77*	1	-5	0	27
CCOC(=O)N1CCN(C(=O)c2cc3ccccc3o2)CC1	2	-3	-1	-1	nt
O=C(Nc1nc(=S)ss1)c1c(F)cccc1F	5	-2	-5	0	nt
Cc1cccc(NC(=O)NNC(=O)COc2ccc([N+](=O)[O-])cc2)c1C	5	-5	11	0	nt
Cc1ccc(S(=O)(=O)/N=C2\C=C(Nc3cccc(C(=O)O)c3)C(=O)c3ccccc32)c(C)c1	nt	2	35	0	nt
O=C(NC1=C(NC2CCS(=O)(=O)C2)C(=O)c2ccccc2C1=O)c1ccccc1 (stereo not given)	62*	-7	-3	2	60*
COc1ccc(CCNC(=O)C2CCCN2C(=O)Nc2ccc(C)cc2)cc1OC (stereo not given)	-1	0	-2	0	nt
COc1cc(CNn2nnnc2N)ccc1OCC(=O)NC(C)(C)C	3	-3	-5	-1	nt
CC1=C(SCc2ccccc2)C(=O)c2ccccc2C1=O	32*	0	-9	0	48
Cc1cc(C)n2nc(CNS(=O)(=O)c3ccc(F)cc3)nc2n1	4	-3	-4	0	nt
NC(=O)C1CCN(C2=C(Cl)C(=O)c3ccccc3C2=O)CC1	82*	-2	3	0	17
Cc1ccccc1OCC(=O)NCc1ccccc1	41*	1	-6	0	15
Cc1ccc(OCC(=O)O/N=C(\N)c2cccc([N+](=O)[O-])c2)cc1C	4	1	-1	0	nt
